Assay results as given in PubChem BioAssay AID624175 (Southern Research Specialized Biocontainment Screening …, 2012).
Active and inactive are the calls of the source.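 The calls were made as follows: active = inhibition of 30% or more at any tested concentration; inactive = the rest.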

The molecules below were run against Leucine aminopeptidase (Plasmodium falciparum (isolate 3D7)) (UniProt Q8IL11) (assay: PFM17LAP inhibitors, dose response, selectivity assay for PFM18AAP inhibitor project, biochemical, QFRET, H-Leu-NHMec substrate, set 3 (AID 624175)). Settings: recombinant PfM17LAP, H-Leu-NHMec fluorogenic cleavage.
Sequence of Leucine aminopeptidase (Plasmodium falciparum (isolate 3D7)) (Q8IL11 whole entry, looked up): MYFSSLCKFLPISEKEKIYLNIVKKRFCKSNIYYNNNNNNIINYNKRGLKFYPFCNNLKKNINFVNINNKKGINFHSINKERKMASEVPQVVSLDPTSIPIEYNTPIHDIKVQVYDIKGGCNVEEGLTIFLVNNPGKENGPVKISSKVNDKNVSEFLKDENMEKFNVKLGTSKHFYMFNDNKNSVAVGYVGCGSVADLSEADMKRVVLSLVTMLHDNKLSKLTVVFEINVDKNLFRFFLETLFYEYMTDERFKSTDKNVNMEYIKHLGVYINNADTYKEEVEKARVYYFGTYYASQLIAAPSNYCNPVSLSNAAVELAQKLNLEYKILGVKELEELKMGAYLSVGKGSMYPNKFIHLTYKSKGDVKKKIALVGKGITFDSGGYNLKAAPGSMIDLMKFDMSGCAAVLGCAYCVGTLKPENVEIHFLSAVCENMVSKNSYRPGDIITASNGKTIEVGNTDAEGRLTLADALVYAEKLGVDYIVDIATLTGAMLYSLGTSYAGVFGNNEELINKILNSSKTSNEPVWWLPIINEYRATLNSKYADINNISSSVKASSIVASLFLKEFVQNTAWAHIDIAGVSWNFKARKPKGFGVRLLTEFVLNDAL
Method in brief: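 System: recombinant PfM17LAP enzyme; input: enzyme 5 µg/mL; compound: 10-point twofold dilution series, 100 down to 0.2 µM, 2% DMSO; schedule: enzyme reaction of 90 min at room temperature; signal: fluorescence of released NHMec, excitation 370 nm, emission 460 nm; read-out: percent inhibition vs controls, IC50 by four-parameter fit, fixed bounds 0–100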
With Cc1cccc2c(NCCc3ccc(O)c(O)c3)ccnc12 the IC50 was 65.3 µM. Work on Cc1cccc2c(N(C)CCc3ccc(O)c(O)c3)ccnc12 yielded an IC50 of 55.1 µM. Oc1cccc(CCNc2ccnc3ccccc23)c1O showed an IC50 of 35.3 µM. Molecule CN(CCCc1ccc(O)c(O)c1)c1ccnc2ccccc12 has an IC50 of 57.6 µM. In the case of Cc1cc(N(C)CCc2ccc(O)c(O)c2)c2ccccc2n1, the IC50 is reported as 47.4 µM. Work on Oc1ccc(C2CCCN(c3ccnc4ccccc34)C2)cc1O (centres undefined) yielded an IC50 of 53.2 µM. In the case of CN(CCc1ccc(O)c(O)c1)c1ccnc2cc(Cl)ccc12, the IC50 is reported as 44 µM. For Oc1ccc(CCNc2ccnc3cc(Cl)ccc23)cc1O, the IC50 was 73.4 µM. Molecule Oc1ccc(C2CCN(c3ccnc4ccccc34)CC2)cc1O has an IC50 of 38.4 µM. In the case of CN(CCc1ccc(O)c(O)c1)c1ccnc2c(F)cccc12, the IC50 is reported as 34.6 µM. Work on Oc1ccc(CCNc2ccnc3c(F)cccc23)cc1O yielded an IC50 of 35.7 µM. Molecule CN(CCc1ccc(O)c(O)c1)c1ncnc2ccccc12 has an IC50 of 30.4 µM. Work on CC(C)(CNc1ccnc2ccccc12)c1ccc(O)c(O)c1 yielded an IC50 of 101 µM. Molecule Oc1ccc(C2CCN(c3ccnc4ccccc34)C2)cc1O (centres undefined) has an IC50 of 30.3 µM. Oc1ccc(CCCNc2c3c(nc4ccccc24)CCCC3)cc1O gave an IC50 of 56 µM. CC(Cc1ccc(O)c(O)c1)Nc1ccnc2ccccc12 (centres undefined) showed an IC50 of 76.5 µM.

Same assay, conditions: recombinant PfM17LAP, H-Leu-NHMec fluorogenic cleavage; at 50 µM (top of the series)
With CCN(CC)Cc1cc(Nc2ccnc3cc(Cl)ccc23)ccc1O the inhibition was “inactive”.

Same assay, conditions: recombinant PfM17LAP, H-Leu-NHMec fluorogenic cleavage; at 100 µM (top of the series)
COc1ccc(CCN(C)c2ccnc3c(F)cccc23)cc1OC was tested, and the inhibition was “inactive”. In the case of CCOc1ccc2nccc(N(C)CCc3ccc(OC)c(OC)c3)c2c1, the inhibition is reported as “inactive”. COc1ccc(CCN(C)c2ncnc3ccccc23)cc1OC was tested, and the inhibition was “inactive”. With COc1ccc(CCNc2ccnc3c(F)cccc23)cc1OC the inhibition was “inactive”. COc1ccc(CCN(C)c2c3ccccc3nc3ccccc23)cc1OC was tested, and the inhibition was “inactive”. With CCN(CCc1ccc(OC)c(OC)c1)c1c2ccccc2nc2ccccc12 the inhibition was “inactive”. In the case of COc1ccc(CCNc2ccnc3c(C)cccc23)cc1OC, the inhibition is reported as “inactive”. In the case of CN(CCCc1ccc(O)c(O)c1)c1c2ccccc2nc2ccccc12, the inhibition is reported as “inactive”. COc1cc(Br)c(CCNc2c3ccccc3nc3ccccc23)cc1OC was tested, and the inhibition was “inactive”. For COc1ccc(CCN(C)c2ccnc3c(C)cccc23)cc1OC, the inhibition was “inactive”. In the case of COc1ccc(CCCN(C)c2c3ccccc3nc3ccccc23)cc1OC, the inhibition is reported as “inactive”. In the case of Clc1c2c(nc3ccccc13)CCCC2, the inhibition is reported as “inactive”. For COc1ccc(CCCNc2c3c(nc4ccccc24)CCCC3)cc1OC, the inhibition was “inactive”. For COc1ccc(C2CCN(c3ccnc4ccccc34)C2)cc1OC (centres undefined), the inhibition was “inactive”. For COc1ccc(C2CCN(c3ccnc4ccccc34)CC2)cc1OC, the inhibition was “inactive”. In the case of COc1ccc(CCNc2ncnc3ccccc23)cc1OC, the inhibition is reported as “inactive”. CCOc1ccc2nccc(NCCc3ccc(OC)c(OC)c3)c2c1 was tested, and the inhibition was “inactive”. COc1ccc(CCN(C)c2cc(C)nc3ccccc23)cc1OC was tested, and the inhibition was “inactive”. In the case of COc1ccc(CCNc2c3c(nc4ccc(C)cc24)CCCC3)cc1OC, the inhibition is reported as “inactive”. For Nc1c2ccccc2nc2ccccc12, the inhibition was “inactive”. COc1cc(Br)c(CCNc2ccnc3ccccc23)cc1OC was tested, and the inhibition was “inactive”. In the case of CN(CCc1ccc(O)c(O)c1)c1c2ccccc2nc2ccccc12, the inhibition is reported as “inactive”. With COc1ccc(CCNC(=O)c2cc(C)ccc2N)cc1OC the inhibition was “inactive”. With COc1ccc(CCN(C)c2ccnc3cc(Cl)ccc23)cc1OC the inhibition was “inactive”. With COc1ccc(CCNc2cc(C)nc3ccccc23)cc1OC the inhibition was “inactive”. In the case of COc1cc(Br)c(CCNc2c3c(nc4ccccc24)CCCC3)cc1OC, the inhibition is reported as “inactive”. With COc1ccc(CCNc2ccnc3cc(Cl)ccc23)cc1OC the inhibition was “inactive”.
